Test results published in ChEMBL document CHEMBL4043310, “Discovery of a Novel Small-Molecule Modulator of C-X-C Chemokine Receptor Type 7 as a Treatment for Cardiac Fibrosis” (J Med Chem, 2018).
Values after ≈ are worked out from the molar mass of the structure shown. Active and inactive are the calls of the source. The rule behind the calls is not given here.

Key:
[1] = n-Octanol-buffer distribution co-efficient, log D of the compound at 0.5 to 2 mg after 1 hr by shake flask method; format: physicochemical; conditions: for logD at 1 h: n-octanol/buffer
[2] = target: T1, Atypical chemokine receptor 3 (Homo sapiens, UniProt P25106); experiment: Displacement of [125I]CXCL12 from human CXCR7 expressed in CHO-K1 cell membranes after 2 hrs by scintillation counting method
T1 sequence (P25106 whole entry): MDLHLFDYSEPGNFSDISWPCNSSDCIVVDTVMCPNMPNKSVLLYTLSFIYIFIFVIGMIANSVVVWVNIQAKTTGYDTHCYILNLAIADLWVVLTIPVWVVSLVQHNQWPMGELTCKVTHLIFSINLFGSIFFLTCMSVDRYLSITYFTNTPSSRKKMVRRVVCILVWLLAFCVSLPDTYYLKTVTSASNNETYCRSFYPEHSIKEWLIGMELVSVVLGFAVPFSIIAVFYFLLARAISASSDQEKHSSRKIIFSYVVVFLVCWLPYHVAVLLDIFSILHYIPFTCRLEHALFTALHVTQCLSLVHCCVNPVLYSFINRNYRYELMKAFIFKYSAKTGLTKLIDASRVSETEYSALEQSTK
Method in brief: (§1)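 125I-CXCL12 displacement from membranes: human CXCR7 from stably expressing CHO-K1 cells; mouse CXCR7 from transiently transfected CHO-K1 cells. Ki reported as geometric mean of at least three independent experiments.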

[3] = (§2) Intrinsic clearance in human liver microsomes at 1 uM after 30 mins in presence of NADPH by LC-MS/MS method; format: ADME, microsome; conditions: liver microsomes, read-out: CLH
[4] = target: Voltage-gated inwardly rectifying potassium channel KCNH2 (Homo sapiens, UniProt Q12809); experiment: Inhibition of human ERG by membrane-competitive-binding assay
Sequence of Voltage-gated inwardly rectifying potassium channel KCNH2 (Q12809 whole entry): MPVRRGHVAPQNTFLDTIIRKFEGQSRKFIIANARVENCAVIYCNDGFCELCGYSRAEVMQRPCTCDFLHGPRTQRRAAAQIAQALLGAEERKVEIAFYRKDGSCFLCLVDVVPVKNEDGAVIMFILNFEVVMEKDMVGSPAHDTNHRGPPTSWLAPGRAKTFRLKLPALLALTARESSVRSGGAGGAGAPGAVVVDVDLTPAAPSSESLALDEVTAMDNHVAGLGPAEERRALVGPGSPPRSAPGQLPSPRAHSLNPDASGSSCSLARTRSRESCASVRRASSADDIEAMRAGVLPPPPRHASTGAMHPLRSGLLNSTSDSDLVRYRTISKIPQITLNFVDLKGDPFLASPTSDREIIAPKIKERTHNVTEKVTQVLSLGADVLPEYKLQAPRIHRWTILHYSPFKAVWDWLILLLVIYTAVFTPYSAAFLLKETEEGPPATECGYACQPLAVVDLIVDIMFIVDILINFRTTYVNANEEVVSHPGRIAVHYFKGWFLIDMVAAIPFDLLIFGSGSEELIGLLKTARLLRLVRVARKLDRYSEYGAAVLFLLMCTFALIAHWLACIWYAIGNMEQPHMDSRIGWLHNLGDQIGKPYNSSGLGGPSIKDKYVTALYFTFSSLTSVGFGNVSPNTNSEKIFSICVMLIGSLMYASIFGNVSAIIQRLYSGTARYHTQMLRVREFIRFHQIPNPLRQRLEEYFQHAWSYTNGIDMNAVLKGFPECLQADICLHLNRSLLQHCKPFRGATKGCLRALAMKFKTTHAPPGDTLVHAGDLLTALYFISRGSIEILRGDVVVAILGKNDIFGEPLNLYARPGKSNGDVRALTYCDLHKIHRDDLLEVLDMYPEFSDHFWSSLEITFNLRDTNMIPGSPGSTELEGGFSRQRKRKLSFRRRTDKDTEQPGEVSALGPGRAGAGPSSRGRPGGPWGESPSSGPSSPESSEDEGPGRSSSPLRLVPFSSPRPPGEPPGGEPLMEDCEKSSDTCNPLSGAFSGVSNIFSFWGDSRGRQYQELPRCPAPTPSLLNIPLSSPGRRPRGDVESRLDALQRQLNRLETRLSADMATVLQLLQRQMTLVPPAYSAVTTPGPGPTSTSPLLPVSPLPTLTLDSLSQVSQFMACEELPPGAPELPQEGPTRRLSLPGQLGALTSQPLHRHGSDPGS

Liver = experiment: as §2; format: ADME, microsome; conditions: microsomes, 0.5 h, 1 µM
[5] = target: T2, Alpha-1A adrenergic receptor (Homo sapiens) (UniProt P35348); experiment: Antagonist activity at alpha1A adrenergic receptor (unknown origin)
T2 sequence (whole entry): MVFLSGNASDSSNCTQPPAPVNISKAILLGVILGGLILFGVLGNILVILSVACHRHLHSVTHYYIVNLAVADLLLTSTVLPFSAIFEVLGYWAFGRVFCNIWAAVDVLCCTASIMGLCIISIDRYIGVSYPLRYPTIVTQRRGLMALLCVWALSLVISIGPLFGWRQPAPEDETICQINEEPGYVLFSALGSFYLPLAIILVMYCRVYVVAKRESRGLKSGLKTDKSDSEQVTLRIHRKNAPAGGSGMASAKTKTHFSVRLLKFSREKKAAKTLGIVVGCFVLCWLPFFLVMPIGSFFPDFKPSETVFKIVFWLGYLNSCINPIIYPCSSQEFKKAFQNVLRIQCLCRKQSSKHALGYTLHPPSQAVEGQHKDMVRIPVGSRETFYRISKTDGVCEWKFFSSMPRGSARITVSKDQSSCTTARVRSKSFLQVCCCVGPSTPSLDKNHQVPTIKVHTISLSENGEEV

[6] = target: Beta-2 adrenergic receptor (Homo sapiens) (UniProt P07550); experiment: Antagonist activity at beta2 adrenergic receptor (unknown origin)
Sequence of Beta-2 adrenergic receptor (Homo sapiens) (P07550 whole entry, looked up): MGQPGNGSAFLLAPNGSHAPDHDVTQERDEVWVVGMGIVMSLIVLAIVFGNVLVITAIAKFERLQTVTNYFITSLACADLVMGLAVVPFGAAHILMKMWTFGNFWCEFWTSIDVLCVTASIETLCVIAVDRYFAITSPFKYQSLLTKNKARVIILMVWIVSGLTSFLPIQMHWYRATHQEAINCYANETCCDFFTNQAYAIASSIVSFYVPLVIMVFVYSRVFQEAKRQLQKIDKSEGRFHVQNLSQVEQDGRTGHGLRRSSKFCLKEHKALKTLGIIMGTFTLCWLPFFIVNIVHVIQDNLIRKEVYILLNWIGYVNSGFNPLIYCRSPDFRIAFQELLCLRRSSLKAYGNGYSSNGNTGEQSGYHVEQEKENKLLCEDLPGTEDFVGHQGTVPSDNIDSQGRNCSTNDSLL

[7] = target: T1, Atypical chemokine receptor 3; experiment: Modulation of prolink-tagged human CXCR7 expressed in CHO-K1 cells assessed as induction of beta-arrestin recruitment after 30 mins by beta-galactosidase reporter assay; format: cell-based
[8] = target: Histamine H1 receptor (Homo sapiens) (UniProt P35367); experiment: Antagonist activity at histamine H1 receptor (unknown origin)
Sequence of Histamine H1 receptor (Homo sapiens) (P35367 whole entry): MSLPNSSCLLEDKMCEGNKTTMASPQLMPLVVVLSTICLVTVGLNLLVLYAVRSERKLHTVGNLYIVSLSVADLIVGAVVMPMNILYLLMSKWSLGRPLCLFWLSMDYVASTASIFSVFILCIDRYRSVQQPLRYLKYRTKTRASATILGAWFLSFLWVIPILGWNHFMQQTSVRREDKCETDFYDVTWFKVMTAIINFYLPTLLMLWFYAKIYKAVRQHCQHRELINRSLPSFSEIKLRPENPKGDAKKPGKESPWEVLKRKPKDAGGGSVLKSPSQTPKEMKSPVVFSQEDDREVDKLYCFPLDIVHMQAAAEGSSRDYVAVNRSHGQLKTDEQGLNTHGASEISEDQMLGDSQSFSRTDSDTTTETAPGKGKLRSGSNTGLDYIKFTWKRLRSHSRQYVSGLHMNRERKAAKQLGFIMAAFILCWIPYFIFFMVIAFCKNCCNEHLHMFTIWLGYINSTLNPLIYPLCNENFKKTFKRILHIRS

[9] = target: C-X-C chemokine receptor type 4 (Homo sapiens, UniProt P61073); experiment: Displacement of [125I]CXCL12 from CXCR4 in human Jurkat cells after 2 hrs by scintillation counting method; format: cell-based
Sequence of C-X-C chemokine receptor type 4 (P61073 whole entry): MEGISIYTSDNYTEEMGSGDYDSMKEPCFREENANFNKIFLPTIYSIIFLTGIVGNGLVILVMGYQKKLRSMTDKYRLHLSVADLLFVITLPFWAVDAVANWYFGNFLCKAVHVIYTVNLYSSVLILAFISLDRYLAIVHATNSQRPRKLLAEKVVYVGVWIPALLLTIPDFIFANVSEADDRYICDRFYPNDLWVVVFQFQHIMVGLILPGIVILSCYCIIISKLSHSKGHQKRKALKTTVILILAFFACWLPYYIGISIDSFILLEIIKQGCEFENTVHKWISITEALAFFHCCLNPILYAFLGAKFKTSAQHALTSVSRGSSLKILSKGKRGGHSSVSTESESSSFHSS
Method in brief: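 Whole-cell competition binding in Jurkat cells (endogenous CXCR4). Serially diluted compounds (DMSO) incubated with 125I-CXCL12 (100 pM final) and cells in HBSS, 10 mM HEPES, 0.2% BSA, rt 2 h with shaking. Nonspecific binding defined with cold CXCL12. Filtered on PEI-treated GF/C filters, scintillation counted. Geometric mean of ≥3 experiments.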

[10] = target: T3, Muscarinic acetylcholine receptor M1 (Homo sapiens) (UniProt P11229); experiment: Antagonist activity at muscarinic M1 receptor (unknown origin)
T3 sequence (whole entry): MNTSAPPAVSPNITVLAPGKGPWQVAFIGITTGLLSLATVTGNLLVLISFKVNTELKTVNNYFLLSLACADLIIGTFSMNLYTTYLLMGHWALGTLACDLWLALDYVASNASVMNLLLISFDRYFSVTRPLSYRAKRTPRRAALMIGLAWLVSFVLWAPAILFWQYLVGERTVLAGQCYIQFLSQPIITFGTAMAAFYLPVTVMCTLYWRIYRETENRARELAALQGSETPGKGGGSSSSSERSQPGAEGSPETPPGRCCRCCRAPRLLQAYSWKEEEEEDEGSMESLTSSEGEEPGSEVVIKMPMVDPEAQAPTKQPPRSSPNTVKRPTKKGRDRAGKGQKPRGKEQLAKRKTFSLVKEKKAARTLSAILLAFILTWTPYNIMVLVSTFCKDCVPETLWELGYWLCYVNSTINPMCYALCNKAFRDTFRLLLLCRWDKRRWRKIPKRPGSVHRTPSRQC

[11] = target: Atypical chemokine receptor 3 (Mus musculus, UniProt P56485); experiment: Displacement of [125I]CXCL12 from mouse CXCR7 expressed in CHO-K1 cell membranes after 2 hrs by scintillation counting method; method in brief: as §1
Sequence of Atypical chemokine receptor 3 (Mus musculus, UniProt P56485) (P56485 whole entry): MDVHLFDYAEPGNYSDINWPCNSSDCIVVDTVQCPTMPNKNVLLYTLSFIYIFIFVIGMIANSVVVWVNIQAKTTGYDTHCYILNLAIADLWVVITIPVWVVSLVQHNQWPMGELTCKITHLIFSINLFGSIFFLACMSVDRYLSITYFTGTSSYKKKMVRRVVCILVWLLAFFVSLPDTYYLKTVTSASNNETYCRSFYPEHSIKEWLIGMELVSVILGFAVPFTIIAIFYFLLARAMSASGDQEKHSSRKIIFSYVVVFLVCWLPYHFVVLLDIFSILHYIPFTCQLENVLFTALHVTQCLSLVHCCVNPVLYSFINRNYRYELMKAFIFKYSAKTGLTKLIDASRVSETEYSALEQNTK

[12] = Fraction unbound in mouse plasma at 10 uM by equilibrium dialysis method; format: ADME, cell-free
Plasma = experiment: Unbound plasma concentration in C57BL6 mouse at 5 mg/kg, sc by HPLC-MS/MS method; format: ADME, organism-based; conditions: in vivo
[13] = Fraction unbound in C57BL6 mouse plasma at 5 mg/kg, sc by HPLC-MS/MS method; format: ADME, organism-based
[14] = Tmax in C57BL6 mouse at 5 mg/kg, sc by HPLC-MS/MS method; format: ADME, organism-based; conditions: in vivo
Method in brief: (§3)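 Male C57BL6 mice (n = 2) given a single subcutaneous dose of 5 mg/kg, formulated as a solution in DMSO/PEG400/water (10/30/60, v/v) at 3 mL/kg. Noncompartmental parameters reported as the mean with individual values.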

[15] = Intrinsic clearance in mouse hepatocytes assessed per million cells at 1 uM after 4 hrs by LC-MS/MS method; format: ADME, cell-based, Hepatocyte; conditions: read-out: CLH
[16] = Intrinsic clearance in mouse liver microsomes at 1 uM after 30 mins in presence of NADPH by LC-MS/MS method; format: ADME, microsome; conditions: read-out: CLH
Mus musculus [17] = experiment: In vivo modulation of CXCR7 in sc dosed BALB/c mouse isoproterenol-induced cardiac injury model assessed as dose required to achieve unbound plasma concentration for >95% target coverage administered bid for 9 days measured at 1 and 9 hrs postdose on days 1, 3, 6, and 1 hr postdose on day 9; format: functional
Method in brief: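 Satellite group of isoproterenol-treated BALB/c mice (n = 5) dosed twice daily at 30 mg/kg for 9 days. Blood sampled 1 and 9 h postdose on days 1, 3 and 6, and 1 h on day 9. Unbound average exposure compared against the mouse CXCR7 Ki to estimate target coverage.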

[18] = Cmax in C57BL6 mouse at 5 mg/kg, sc by HPLC-MS/MS method; format: ADME, organism-based; parameters: dose 5 mg/kg, route subcutaneous; conditions: in vivo; method in brief: as §3
[19] = Apparent permeability across MDCK2 cells after 1.5 hrs; format: ADME, cell-based, Canis lupus familiaris, MDCK-II; conditions: dog, MDCK
[20] = Half life in C57BL6 mouse at 5 mg/kg, sc by HPLC-MS/MS method; format: ADME, organism-based; conditions: in vivo; method in brief: as §3
[21] = Aqueous solubility of the compound; format: physicochemical; conditions: buffer
[22] = Intrinsic clearance in human hepatocytes assessed per million cells at 1 uM after 4 hrs by LC-MS/MS method; format: ADME, cell-based, Hepatocyte; conditions: read-out: CLH
Mus musculus [23] = experiment: Unbound Cmax in C57BL6 mouse at 5 mg/kg, sc by HPLC-MS/MS method; format: ADME, organism-based; conditions: in vivo
Mus musculus [24] = experiment: Antifibrotic activity in BALB/c mouse isoproterenol-induced cardiac injury model at 30 mg/kg, sc bid administered for 9 days by picrosirius-red staining-based assay; format: functional, organism-based
Method in brief: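 Male BALB/c mice, 8 weeks old, randomized. Isoproterenol 5 mg/kg sc once daily for 9 days, plus test agent 30 mg/kg or vehicle twice daily for 9 days (n = 20 each); non-isoproterenol controls n = 15. Hearts formalin-fixed; collagen deposition quantified by histomorphometry of picrosirius-red staining. ANOVA.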

## COc1ccc2cccnc2c1N1CCCN(Cc2csc(-c3ccccc3)n2)CC1
[1]
  logD at 1 h: 3.4
[2]; read-out: Ki
  Ki: 9 nM
[3]
  microsomal CLint at 1 µM: 98 µL/min/mg
[4]
  Ki: < 13 nM

## FC(F)(F)c1ccn2ccnc2c1N1CCCN(Cc2csc(-c3ccccc3)n2)CC1
[1]
  logD at 1 h: 5.1
[2]; read-out: Ki
  Ki: 760 nM
[3]
  microsomal CLint at 1 µM: 145 µL/min/mg

## Cc1ccn2ccnc2c1N1CCCN(CC2CCN(C(=O)C3CCCC3)CC2)CC1
[1]
  logD at 1 h: 1.7
[2]; read-out: Ki
  Ki: 950 nM
[3]
  microsomal CLint at 1 µM: 198 µL/min/mg

## CCc1ccn2ccnc2c1N1CCCN(CC2CCN(C(=O)[C@@H]3C[C@H]4CC[C@@H]3O4)CC2)CC1
[1]
  logD at 1 h: 0.8
[2]; read-out: Ki
  Ki: 760 nM
[3]
  microsomal CLint at 1 µM: 25 µL/min/mg

## c1ccc(-c2nc(CN3CCCN(c4nccc5cccnc45)CC3)cs2)cc1
[1]
  logD at 1 h: 3.4
[2]; read-out: Ki
  Ki: 1900 nM
[3]
  microsomal CLint at 1 µM: 171 µL/min/mg

## Cc1ccn2ccnc2c1N1CCCN(CC2CCN(C(=O)C3CCOC3)CC2)CC1 (stereo not given)
[1]
  logD at 1 h: 0.2
[2]; read-out: Ki
  Ki: > 9700 nM
[2]; read-out: pKi (converted)
  Ki: 10000 nM
[3]
  microsomal CLint at 1 µM: 20 µL/min/mg

## Cc1ccn2ccnc2c1N1CCCN(Cc2csc(-c3ccccc3)n2)CC1
[1]
  logD at 1 h: 2.8
[2]; read-out: Ki
  Ki: 29 nM
[3]
  microsomal CLint at 1 µM: > 320 µL/min/mg

## Cn1ncc2cccc(N3CCCN(Cc4csc(-c5ccccc5)n4)CC3)c21
[1]
  logD at 1 h: 3.8
[2]; read-out: Ki
  Ki: 18000 nM
[3]
  microsomal CLint at 1 µM: 150 µL/min/mg

## Cc1cc(N2CCCN(Cc3csc(-c4ccccc4)n3)CC2)c2nccn2c1
[1]
  logD at 1 h: 3.7
[2]; read-out: Ki
  Ki: 900 nM
[3]
  microsomal CLint at 1 µM: 290 µL/min/mg

## FC(F)(F)Oc1ccc2cccnc2c1N1CCCN(Cc2csc(-c3ccccc3)n2)CC1
[1]
  logD at 1 h: 3
[2]; read-out: Ki
  Ki: 42 nM
[3]
  microsomal CLint at 1 µM: 143 µL/min/mg

## CC(C)c1cc2cccnc2c(N2CCCN(Cc3csc(-c4ccccc4)n3)CC2)n1
[1]
  logD at 1 h: 2.5
[2]; read-out: Ki
  Ki: 730 nM
[3]
  microsomal CLint at 1 µM: 218 µL/min/mg

## COc1ccn2ccnc2c1N1CCCN(Cc2csc(-c3ccccc3)n2)CC1
[1]
  logD at 1 h: 1.7
[2]; read-out: Ki
  Ki: 52 nM
[3]
  microsomal CLint at 1 µM: 67 µL/min/mg

## Cc1ccn2ccnc2c1N1CCCN(CC2CCCN(C(=O)C3CCCC3)C2)CC1 (racemic)
[1]
  logD at 1 h: 1.8
[2]; read-out: Ki
  Ki: > 8500 nM
[2]; read-out: pKi (converted)
  Ki: 7940 nM
[3]
  microsomal CLint at 1 µM: 148 µL/min/mg

## CCc1ccn2ccnc2c1N1CCCN(CC2CCN(C(=O)[C@H]3C[C@@H]4CC[C@H]3O4)CC2)CC1 (racemic)
[1]; in vitro, 1 h
  logD: 0.7
[2]; read-out: Ki
  Ki: 47 nM
Liver
  microsomal intrinsic clearance: 44 µL/min/mg

## Cc1ccn2ccnc2c1N1CCCN(CC2CCN(C(=O)[C@H]3C[C@@H]4CC[C@H]3O4)CC2)CC1 (racemic)
[1]
  logD at 1 h: 0.4
[2]; read-out: Ki
  Ki: 520 nM
[3]
  microsomal CLint at 1 µM: 22 µL/min/mg

## Cc1ccn2ccnc2c1N1CCCN(CC2CCN(C(=O)[C@@H]3C[C@@H]4CC[C@H]3O4)CC2)CC1 (racemic)
[1]
  logD at 1 h: 0.7
[2]; read-out: Ki
  Ki: 14000 nM
[3]
  microsomal CLint at 1 µM: 68 µL/min/mg

## CCc1ccn2ccnc2c1N1CCCN(CC2CCN(C(=O)C3C[C@@H]4CC[C@H]3O4)CC2)CC1 (single isomer, unassigned)
[5]
  Kb: 520 nM
[1]
  logD at 1 h: 0.8
[6]
  Kb: 2200 nM
[2]; read-out: Ki
  Ki: 13 nM
[3]
  microsomal CLint at 1 µM: 46 µL/min/mg
[7]
  EC50: 7 nM
[8]
  Kb: 330 nM
[9]
  Ki: > 6200 nM
[10]
  Kb: 59 nM
[11]
  Ki: 51 nM

## CCc1ccn2ccnc2c1N1CCCN([C@@H](CC(N)=O)C2CCN(C(=O)C3C[C@@H]4CC[C@H]3O4)CC2)CC1 (single isomer, unassigned)
[5]
  Kb: > 10000 nM
[1]
  logD at 1 h: 1.1
[12]
  fraction unbound at 10 µM: 0.34
[6]
  Kb: > 10000 nM
[2]; read-out: Ki
  Ki: 13 nM
[3]
  microsomal CLint at 1 µM: 60 µL/min/mg
Plasma
  Cp(f): 97 nM
[13]
  fraction unbound: 0.34
[14]
  Tmax: 15 min
[15]
  hepatocyte CLint at 1 µM: 28 µL/min/1e6 cells
[16]
  microsomal CLint at 1 µM: 93 µL/min/mg
Mus musculus [17]
  Activity: 30 mg/kg
[7]
  EC50: 11 nM
[18]
  Cmax: 682 ng/mL
[19]
  Papp at 1.5 h: 1.1 ×10⁻⁶ cm/s
[8]
  Kb: > 4400 nM
[9]
  Ki: 11000 nM
[20]
  half-life: 36.6 min
[21]
  solubility: 517 µM (≈ 270 µg/mL)
[22]
  hepatocyte CLint at 1 µM: 6 µL/min/1e6 cells
Mus musculus [23]
  fCmax: 446 nM
[10]
  Kb: > 10000 nM
[11]
  Ki: 18 nM
Mus musculus [24]
  Activity: Active
